In ChEMBL document CHEMBL4842326, “Design, synthesis and biological evaluation of 3, 4-disubstituted-imidazolidine-2, 5-dione derivatives as HDAC6 selective inhibitors” (Eur J Med Chem, 2021):

How the values were obtained:
[1] = biological target: T1, Protein deacetylase HDAC6 (Homo sapiens, UniProt Q9UBN7); experiment: Inhibition of HDAC6 (unknown origin) using Ac-LeuGlyLy-s(Ac)-AMC as substrate preincubated for 10 mins followed by substrate addition and further incubated for 2 hrs by fluorescence microtiter plate reader assay
T1 sequence (Q9UBN7 whole entry): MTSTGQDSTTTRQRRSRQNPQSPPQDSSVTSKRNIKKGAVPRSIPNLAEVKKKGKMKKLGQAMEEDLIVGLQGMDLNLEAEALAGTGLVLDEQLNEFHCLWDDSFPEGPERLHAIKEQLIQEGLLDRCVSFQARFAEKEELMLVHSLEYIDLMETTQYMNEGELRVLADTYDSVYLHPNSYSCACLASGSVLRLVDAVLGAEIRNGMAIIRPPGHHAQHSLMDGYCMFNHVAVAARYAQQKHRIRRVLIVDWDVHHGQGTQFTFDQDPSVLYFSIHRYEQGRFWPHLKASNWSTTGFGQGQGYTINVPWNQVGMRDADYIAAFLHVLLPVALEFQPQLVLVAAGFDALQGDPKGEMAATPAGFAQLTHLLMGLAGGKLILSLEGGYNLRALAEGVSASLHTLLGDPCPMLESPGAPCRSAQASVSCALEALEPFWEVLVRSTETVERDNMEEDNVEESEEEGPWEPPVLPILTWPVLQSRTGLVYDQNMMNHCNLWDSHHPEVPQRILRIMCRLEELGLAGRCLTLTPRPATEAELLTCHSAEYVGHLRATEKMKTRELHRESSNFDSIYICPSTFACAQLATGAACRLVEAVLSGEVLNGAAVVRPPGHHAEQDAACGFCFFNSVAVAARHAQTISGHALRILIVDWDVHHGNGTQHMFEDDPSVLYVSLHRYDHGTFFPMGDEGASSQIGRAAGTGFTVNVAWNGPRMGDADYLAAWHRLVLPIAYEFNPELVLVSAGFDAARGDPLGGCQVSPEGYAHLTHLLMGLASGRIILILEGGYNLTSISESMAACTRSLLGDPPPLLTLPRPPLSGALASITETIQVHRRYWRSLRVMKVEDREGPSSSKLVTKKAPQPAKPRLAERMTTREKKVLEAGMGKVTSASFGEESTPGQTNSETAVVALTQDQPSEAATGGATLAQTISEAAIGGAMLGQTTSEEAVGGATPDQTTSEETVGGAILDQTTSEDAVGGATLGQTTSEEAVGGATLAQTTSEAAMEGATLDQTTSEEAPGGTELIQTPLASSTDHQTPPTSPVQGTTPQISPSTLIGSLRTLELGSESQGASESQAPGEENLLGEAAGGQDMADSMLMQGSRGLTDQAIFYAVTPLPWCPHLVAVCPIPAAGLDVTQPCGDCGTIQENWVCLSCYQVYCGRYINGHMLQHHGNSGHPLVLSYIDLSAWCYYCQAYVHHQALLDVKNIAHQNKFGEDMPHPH

Histone deacetylase 8 [2] = biological target: T2, Histone deacetylase 8 (Homo sapiens, UniProt Q9BY41); experiment: Inhibition of HDAC8 (unknown origin) using Ac-LeuGlyLys(tfa)-AMC as substrate preincubated for 10 mins followed by substrate addition and further incubated for incubated for 1 hrs by fluorescence microtiter plate reader assay
T2 sequence (Q9BY41 whole entry): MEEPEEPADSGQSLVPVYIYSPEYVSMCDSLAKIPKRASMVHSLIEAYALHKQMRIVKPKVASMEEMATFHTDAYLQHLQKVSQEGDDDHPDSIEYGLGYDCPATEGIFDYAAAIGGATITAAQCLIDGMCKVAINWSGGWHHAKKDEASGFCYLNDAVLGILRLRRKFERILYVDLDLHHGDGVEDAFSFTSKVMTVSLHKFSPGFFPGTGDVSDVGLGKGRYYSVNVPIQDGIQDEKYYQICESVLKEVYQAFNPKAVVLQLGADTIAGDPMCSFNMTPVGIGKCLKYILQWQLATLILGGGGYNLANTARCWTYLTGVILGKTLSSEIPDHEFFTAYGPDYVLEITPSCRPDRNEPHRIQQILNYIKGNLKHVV

Histone deacetylase 1 [3] = biological target: T3, Histone deacetylase 1 (Homo sapiens, UniProt Q13547); experiment: Inhibition of HDAC1 (unknown origin) using Ac-LeuGlyLys(Ac)-AMC as substrate preincubated for 10 mins followed by substrate addition and further incubated for incubated for 1 hrs by fluorescence microtiter plate reader assay
T3 sequence (Q13547 whole entry): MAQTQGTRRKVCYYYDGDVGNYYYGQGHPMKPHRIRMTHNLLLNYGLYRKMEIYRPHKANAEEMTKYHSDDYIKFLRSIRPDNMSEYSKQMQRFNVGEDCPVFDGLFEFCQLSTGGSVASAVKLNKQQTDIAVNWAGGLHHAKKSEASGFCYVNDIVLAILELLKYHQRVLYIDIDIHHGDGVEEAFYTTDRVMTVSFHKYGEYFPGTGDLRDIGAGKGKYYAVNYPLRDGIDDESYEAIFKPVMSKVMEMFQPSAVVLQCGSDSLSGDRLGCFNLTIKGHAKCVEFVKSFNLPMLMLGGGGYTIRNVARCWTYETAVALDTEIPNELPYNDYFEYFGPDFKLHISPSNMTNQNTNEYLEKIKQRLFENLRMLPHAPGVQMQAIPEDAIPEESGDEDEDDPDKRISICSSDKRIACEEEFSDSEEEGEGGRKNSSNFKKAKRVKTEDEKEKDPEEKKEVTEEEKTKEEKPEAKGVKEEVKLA

Histone deacetylase 2 [4] = biological target: T4, Histone deacetylase 2 (Homo sapiens, UniProt Q92769)
T4 sequence (Q92769 whole entry): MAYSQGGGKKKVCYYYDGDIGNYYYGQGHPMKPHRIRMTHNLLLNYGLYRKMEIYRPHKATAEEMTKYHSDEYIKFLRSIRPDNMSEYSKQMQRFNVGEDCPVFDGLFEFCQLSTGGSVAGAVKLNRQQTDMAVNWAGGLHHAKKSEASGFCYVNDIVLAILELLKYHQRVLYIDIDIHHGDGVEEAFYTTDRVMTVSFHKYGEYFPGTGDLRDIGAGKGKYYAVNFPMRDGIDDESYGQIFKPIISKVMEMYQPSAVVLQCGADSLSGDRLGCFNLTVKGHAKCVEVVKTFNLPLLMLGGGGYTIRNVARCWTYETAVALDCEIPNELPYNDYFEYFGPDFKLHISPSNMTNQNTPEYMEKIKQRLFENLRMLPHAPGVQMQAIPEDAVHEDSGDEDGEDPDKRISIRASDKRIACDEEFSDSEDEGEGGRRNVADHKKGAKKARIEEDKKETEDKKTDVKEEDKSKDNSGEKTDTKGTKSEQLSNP

Histone deacetylase 2 [5] = biological target: T4, Histone deacetylase 2; experiment: Inhibition of HDAC2 (unknown origin)
Histone deacetylase 3 = Histone deacetylase 3 (Homo sapiens, UniProt O15379); experiment: Inhibition of HDAC3 (unknown origin)
Sequence of Histone deacetylase 3 (O15379 whole entry): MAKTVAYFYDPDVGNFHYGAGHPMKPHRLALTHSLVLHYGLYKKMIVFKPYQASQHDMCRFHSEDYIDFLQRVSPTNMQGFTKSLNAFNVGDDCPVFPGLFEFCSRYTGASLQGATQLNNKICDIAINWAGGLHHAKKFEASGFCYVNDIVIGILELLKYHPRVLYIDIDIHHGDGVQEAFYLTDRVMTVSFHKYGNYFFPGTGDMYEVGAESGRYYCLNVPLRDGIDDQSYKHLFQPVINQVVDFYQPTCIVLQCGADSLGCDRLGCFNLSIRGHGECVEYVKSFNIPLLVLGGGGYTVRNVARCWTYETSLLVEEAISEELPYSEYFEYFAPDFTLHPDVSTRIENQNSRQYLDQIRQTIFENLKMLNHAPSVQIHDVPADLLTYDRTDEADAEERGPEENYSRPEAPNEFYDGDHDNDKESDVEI

Histone deacetylase 8 [6] = biological target: T2, Histone deacetylase 8; experiment: Inhibition of HDAC8 (unknown origin)
Histone deacetylase 1 [7] = biological target: T3, Histone deacetylase 1; experiment: Inhibition of HDAC1 (unknown origin)
Homo sapiens [8] = organism: Homo sapiens; experiment: Selectivity ratio of IC50 for HDAC2 (unknown origin) to IC50 for HDAC6 (unknown origin)
Homo sapiens [9] = organism: Homo sapiens; experiment: Selectivity ratio of IC50 for HDAC8 (unknown origin) to IC50 for HDAC6 (unknown origin)
Homo sapiens [10] = organism: Homo sapiens; experiment: Selectivity ratio of IC50 for HDAC1 (unknown origin) to IC50 for HDAC6 (unknown origin)
HL-60 [11] = experiment: Induction of apoptosis in human HL-60 cells assessed as early apoptotic cells at 3 uM after 48 hrs by Annexin V-FITC/propidium iodide staining based flow cytometric analysis (reference value: […]%); format: functional
HUVEC = experiment: Cytotoxicity against human HUVEC cells assessed as decrease in cell viability after 48 hrs by MTT assay; format: cell-based
Summary of the method: (§1)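 Normal cells: HUVECs in RPMI1640 with 10% FBS plus 0.1% heparin, GEC-1 in RPMI1640 with 10% FBS. Seeded 8 h, then treated with serial dilutions for 48 h; 0.5% MTT for 4 h, supernatant removed, DMSO added, absorbance read at 570 nm.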

HL-60 [12] = experiment: Antiproliferative activity against human HL-60 cells assessed as inhibition of cell proliferation after 48 hrs by MTT assay; format: functional, cell-based; settings: HL-60, 48 h
Summary of the method: (§2)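 Leukemia/myeloma lines grown in RPMI1640 with 10% FBS at 37 °C, 5% CO2; seeded at 3500–4000 cells/well, cultured overnight, then exposed to serial dilutions for 48 h.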

NCI-H929 = experiment: Antiproliferative activity against human NCI-H929 cells assessed as inhibition of cell proliferation after 48 hrs by MTT assay; format: functional, cell-based; settings: NCI-H929, 48 h; summary of the method: as §2
HL-60 [13] = experiment: Induction of apoptosis in human HL-60 cells assessed as late apoptotic cells at 3 uM after 48 hrs by Annexin V-FITC/propidium iodide staining based flow cytometric analysis (reference value: 1.45%); format: functional
Summary of the method: (§3)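 HL-60 cells (1 × 10^6/well) exposed 48 h to compound dilutions, collected, PBS-washed, resuspended in Annexin V-FITC binding buffer, stained with propidium iodide and Annexin V-FITC for 15 min, then analysed by flow cytometry.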

KG-1 = experiment: Antiproliferative activity against human KG-1 cells assessed as inhibition of cell proliferation after 48 hrs by MTT assay; format: functional, cell-based; settings: KG-1, 48 h; summary of the method: as §2
[14] = Cytotoxicity against human GEC1 cells assessed as decrease in cell viability after 48 hrs by MTT assay; format: cell-based; settings: GEC1, 48 h; summary of the method: as §1
Jurkat = experiment: Antiproliferative activity against human Jurkat cells assessed as inhibition of cell proliferation after 48 hrs by MTT assay; format: functional, cell-based; summary of the method: as §2
HEL = experiment: Antiproliferative activity against human HEL cells assessed as inhibition of cell proliferation after 48 hrs by MTT assay; format: functional, cell-based; summary of the method: as §2
HL-60 [15] = experiment: Induction of apoptosis in human HL-60 cells assessed as viable cells at 3 uM after 48 hrs by Annexin V-FITC/propidium iodide staining based flow cytometric analysis (reference value: 93.4%); format: functional; settings: read-out: Activity; summary of the method: as §3

O=C(NO)c1ccc(CN2C(=O)CN(Cc3ccc4ccccc4c3)C2=O)cc1
IC50 [1]: 13.1 nM

CC(C)(C)c1ccc(CN2CC(=O)N(Cc3ccc(C(=O)NO)cc3)C2=O)cc1
IC50 [1]: 40.7 nM

CCCN1CC(=O)N(Cc2ccc(C(=O)NO)cc2)C1=O
IC50 [1]: 53.4 nM

O=C(NO)c1ccc(CN2C(=O)CN(Cc3ccc(Cl)cc3)C2=O)cc1
IC50 (Histone deacetylase 8 [2]): 994 nM | IC50 (Histone deacetylase 1 [3]): 863 nM | IC50 (Histone deacetylase 2 [4]): 1080 nM | IC50 [1]: 8.3 nM

O=C(NO)c1ccc(CN2C(=O)CN(CCc3ccccc3)C2=O)cc1
IC50 [1]: 21.7 nM

Cc1ccc(CN2CC(=O)N(Cc3ccc(C(=O)NO)cc3)C2=O)cc1
IC50 [1]: 17.6 nM

O=C(NO)c1ccc(CN2C(=O)CN(Cc3ccccc3)C2=O)cc1
IC50 [1]: 12.5 nM

CN1CC(=O)N(Cc2ccc(C(=O)NO)cc2)C1=O
IC50 [1]: 119 nM

COc1ccc(CN2CC(=O)N(Cc3ccc(C(=O)NO)cc3)C2=O)cc1
IC50 [1]: 28.2 nM

CC(C)(C)OC(=O)Nc1ccc(-c2cc(NC(=O)CCCCCCC(=O)NO)no2)cc1
IC50 (Histone deacetylase 2 [5]): 252 nM | IC50 (Histone deacetylase 3): 0.42 nM | IC50 (Histone deacetylase 8 [6]): 6850 nM | IC50 (Histone deacetylase 1 [7]): 271 nM

O=C(NO)c1ccc(CN2C(=O)NC(CCc3ccccc3)(c3ccccc3)C2=O)cc1 (racemic)
IC50 [1]: 24.7 nM

O=C(NO)c1ccc(CN2C(=O)C(Cc3ccccc3)N(Cc3cccc4ccccc34)C2=O)cc1 (racemic)
IC50 [1]: 28.8 nM

O=C(NO)c1ccc(CN2C(=O)NC(Cc3ccc(Cl)cc3)(c3ccccc3)C2=O)cc1 (racemic)
IC50 [1]: 54 nM

Cc1ccc(CN2C(=O)N(Cc3ccc(C(=O)NO)cc3)C(=O)C2Cc2ccccc2)cc1 (racemic)
IC50 [1]: 37.8 nM

O=C(NO)c1ccc(CN2C(=O)C(Cc3ccccc3)N(Cc3ccc(Cl)cc3)C2=O)cc1 (racemic)
IC50 (Histone deacetylase 8 [2]): 3990 nM | IC50 (Histone deacetylase 1 [3]): 8180 nM | IC50 (Histone deacetylase 2 [4]): 8260 nM | Ratio IC50 (Homo sapiens [8]): 1380 | Ratio IC50 (Homo sapiens [9]): 664 | IC50 [1]: 6 nM | Ratio IC50 (Homo sapiens [10]): 1360

CCCN1C(=O)N(Cc2ccc(C(=O)NO)cc2)C(=O)C1Cc1ccccc1 (racemic)
IC50 [1]: 56.9 nM

O=C(NO)c1ccc(CN2C(=O)C(Cc3ccccc3)N(Cc3ccc4ccccc4c3)C2=O)cc1 (racemic)
IC50 [1]: 25.1 nM

O=C(NO)c1ccc(CN2C(=O)C(Cc3ccccc3)N(Cc3ccccc3)C2=O)cc1 (racemic)
IC50 [1]: 21.3 nM

CC(C)(C)c1ccc(CC2(c3ccccc3)NC(=O)N(Cc3ccc(C(=O)NO)cc3)C2=O)cc1 (racemic)
IC50 [1]: 115 nM

CCCN1C(=O)N(Cc2ccc(C(=O)NO)cc2)C(=O)C1CC(C)C (racemic)
IC50 [1]: 174 nM

O=C(NO)c1ccc(CN2C(=O)C(Cc3ccccc3)N(Cc3ccccn3)C2=O)cc1 (racemic)
IC50 (Histone deacetylase 8 [2]): 7830 nM | IC50 (Histone deacetylase 1 [3]): 3420 nM | IC50 (Histone deacetylase 2 [4]): 5080 nM | IC50 [1]: 4.8 nM

CCCC1(c2ccccc2)NC(=O)N(Cc2ccc(C(=O)NO)cc2)C1=O (racemic)
IC50 [1]: 50.9 nM

O=C(NO)c1ccc(CN2C(=O)NC(Cc3ccccc3)(c3ccccc3)C2=O)cc1 (racemic)
IC50 [1]: 71.9 nM

COc1ccc(CN2C(=O)N(Cc3ccc(C(=O)NO)cc3)C(=O)C2Cc2ccccc2)cc1 (racemic)
IC50 [1]: 102 nM

COc1ccc(CC2(c3ccccc3)NC(=O)N(Cc3ccc(C(=O)NO)cc3)C2=O)cc1 (racemic)
IC50 [1]: 72.4 nM

O=C(NO)c1ccc(CN2C(=O)NC(Cc3cccc4ccccc34)(c3ccccc3)C2=O)cc1 (racemic)
IC50 [1]: 91.9 nM

CC1(c2ccccc2)NC(=O)N(Cc2ccc(C(=O)NO)cc2)C1=O (racemic)
IC50 [1]: 74.9 nM

CC(C)(C)c1ccc(CN2C(=O)N(Cc3ccc(C(=O)NO)cc3)C(=O)C2Cc2ccccc2)cc1 (racemic)
IC50 [1]: 139 nM

CC(C)CC1C(=O)N(Cc2ccc(C(=O)NO)cc2)C(=O)N1C (racemic)
IC50 [1]: 251 nM

O=C(NO)c1ccc(CN2C(=O)NC(Cc3ccc4ccccc4c3)(c3ccccc3)C2=O)cc1 (racemic)
IC50 [1]: 74.6 nM

O=C(NO)c1ccc(CN2C(=O)C(Cc3ccccc3)N(CCc3ccccc3)C2=O)cc1 (racemic)
IC50 [1]: 20.2 nM

CN1C(=O)N(Cc2ccc(C(=O)NO)cc2)C(=O)C1Cc1ccccc1 (racemic)
IC50 [1]: 108 nM

CC(C)CC1C(=O)N(Cc2ccc(C(=O)NO)cc2)C(=O)N1Cc1ccccc1 (racemic)
IC50 [1]: 129 nM

O=C(NO)c1ccc(CN2C(=O)C(Cc3ccccc3)N(Cc3ccncc3)C2=O)cc1 (racemic)
IC50 [1]: 13.9 nM

Cc1ccc(CC2(c3ccccc3)NC(=O)N(Cc3ccc(C(=O)NO)cc3)C2=O)cc1 (racemic)
IC50 [1]: 82.4 nM

CN1CCc2c(c3ccccc3n2Cc2ccc(C(=O)NO)cc2)C1 [TUBASTATIN A]
Activity (HL-60 [11]): 6.12% | IC50 (HUVEC): 69200 nM | IC50 (HL-60 [12]): 4090 nM | IC50 (NCI-H929): 15400 nM | Activity (HL-60 [13]): 6.24% | IC50 (KG-1): 8820 nM | IC50 [14]: 48600 nM | IC50 (Jurkat): 14600 nM | IC50 (HEL): 8090 nM | viability at 3 µM (HL-60 [15]): 87.6%
